{
  "source": "ChEMBL document CHEMBL4699441",
  "about": "“Identification and Preclinical Evaluation of the Bicyclic Pyrimidine γ-Secretase Modulator BMS-932481” (ACS Med Chem Lett, 2019)",
  "key": {"[1]": {"target": "Voltage-gated inwardly rectifying potassium channel KCNH2 (Homo sapiens, UniProt Q12809)", "sequence (Q12809 whole entry)": "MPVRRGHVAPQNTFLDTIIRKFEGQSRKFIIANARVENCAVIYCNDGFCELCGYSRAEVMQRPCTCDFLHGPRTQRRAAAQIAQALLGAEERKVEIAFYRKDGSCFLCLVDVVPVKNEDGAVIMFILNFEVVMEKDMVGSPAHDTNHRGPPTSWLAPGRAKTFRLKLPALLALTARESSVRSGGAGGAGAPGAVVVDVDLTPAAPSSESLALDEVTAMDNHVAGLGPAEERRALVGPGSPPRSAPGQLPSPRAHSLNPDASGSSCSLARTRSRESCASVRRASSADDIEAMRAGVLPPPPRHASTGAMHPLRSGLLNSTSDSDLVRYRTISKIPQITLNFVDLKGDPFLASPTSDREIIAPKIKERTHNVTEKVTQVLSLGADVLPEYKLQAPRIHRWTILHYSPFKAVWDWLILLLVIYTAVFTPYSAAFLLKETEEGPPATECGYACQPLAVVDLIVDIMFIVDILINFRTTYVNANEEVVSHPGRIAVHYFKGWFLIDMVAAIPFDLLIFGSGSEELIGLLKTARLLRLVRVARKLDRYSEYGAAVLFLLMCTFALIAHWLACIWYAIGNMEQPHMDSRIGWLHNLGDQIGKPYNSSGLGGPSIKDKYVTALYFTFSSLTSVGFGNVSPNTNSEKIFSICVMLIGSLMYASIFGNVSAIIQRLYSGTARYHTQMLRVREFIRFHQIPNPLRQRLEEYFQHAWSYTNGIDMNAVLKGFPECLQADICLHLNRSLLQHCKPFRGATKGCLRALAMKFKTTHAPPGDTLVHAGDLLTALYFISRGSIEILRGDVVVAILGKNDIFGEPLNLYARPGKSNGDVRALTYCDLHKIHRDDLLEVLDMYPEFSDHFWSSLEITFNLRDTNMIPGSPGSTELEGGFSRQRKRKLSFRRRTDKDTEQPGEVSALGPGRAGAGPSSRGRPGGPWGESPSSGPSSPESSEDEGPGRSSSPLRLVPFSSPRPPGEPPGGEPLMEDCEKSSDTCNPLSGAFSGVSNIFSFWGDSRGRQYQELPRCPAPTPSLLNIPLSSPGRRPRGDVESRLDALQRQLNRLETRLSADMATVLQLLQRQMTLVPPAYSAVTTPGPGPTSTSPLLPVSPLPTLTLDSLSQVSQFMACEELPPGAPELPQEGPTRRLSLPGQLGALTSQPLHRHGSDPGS", "assay": "Inhibition of human ERG by patch clamp method"}, "[2]": {"test_system": "H4", "assay": "Inhibition of amyloid beta (1 to 42) secretion in human H4 cells overexpressing APP incubated for 24 hrs by MALDI-TOF mass spectrometric analysis", "assay_type": "functional, cell-based"}, "[3]": {"assay": "Fraction unbound in human plasma measured after 24 hrs by LC-MS/MS analysis", "assay_type": "ADME, cell-free"}, "[4]": {"assay": "Hemodynamic activity in unconscious telemeterized rabbit assessed as decrease in heart rate at >= 10 mg/kg", "assay_type": "ADME, organism-based, Oryctolagus cuniculus", "settings": "in vivo"}, "[5]": {"assay": "Dissociation constant, pKa of compound", "assay_type": "physicochemical"}, "[6]": {"assay": "Fraction unbound in cynomolgus monkey plasma measured after 24 hrs by LC-MS/MS analysis", "assay_type": "ADME, cell-free, Macaca fascicularis"}, "[7]": {"assay": "Fraction unbound in mouse plasma measured after 24 hrs by LC-MS/MS analysis", "assay_type": "ADME, cell-free"}, "[8]": {"assay": "Aqueous solubility of the compound at pH 6.5", "assay_type": "physicochemical", "settings": "buffer"}, "[9]": {"assay": "Toxicity in rat assessed as change in gamma-secretase modulator function at 100 mg/kg, po administered for 2 week", "assay_type": "organism-based", "settings": "in vivo, 336 h, time 2 weeks"}, "[10]": {"assay": "Induction of CYP3A4 mRNA expression in human hepatocytes at 3.3 to 10 uM relative to control", "assay_type": "ADME, cell-based, Hepatocyte", "settings": "dose 3.3-10 µM"}, "[11]": {"assay": "Hemodynamic activity in conscious telemeterized rat assessed as change in heart rate at >= 10 mg/kg", "assay_type": "ADME, organism-based", "settings": "in vivo"}, "[12]": {"target": "Cytochrome P450 2C19 (Homo sapiens, UniProt P33261)", "sequence (P33261 whole entry)": "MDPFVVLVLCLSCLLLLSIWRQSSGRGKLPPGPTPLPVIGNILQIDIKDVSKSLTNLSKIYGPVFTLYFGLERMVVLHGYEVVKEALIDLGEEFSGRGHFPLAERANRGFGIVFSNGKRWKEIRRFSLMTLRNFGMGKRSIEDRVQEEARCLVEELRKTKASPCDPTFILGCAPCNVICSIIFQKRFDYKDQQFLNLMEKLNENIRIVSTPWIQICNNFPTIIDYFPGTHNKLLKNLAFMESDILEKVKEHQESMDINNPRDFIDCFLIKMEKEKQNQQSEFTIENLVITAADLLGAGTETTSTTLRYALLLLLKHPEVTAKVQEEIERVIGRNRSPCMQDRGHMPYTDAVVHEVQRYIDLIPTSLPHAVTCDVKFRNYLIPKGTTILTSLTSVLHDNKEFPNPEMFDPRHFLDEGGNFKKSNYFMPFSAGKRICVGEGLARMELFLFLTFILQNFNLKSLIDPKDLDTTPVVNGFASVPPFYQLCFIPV", "assay": "Inhibition of CYP2C19 in human liver microsomes", "assay_type": "ADME"}, "[13]": {"assay": "Cmax in Beagle dog at 300 mg/kg, po measured up to 24 hrs by LC-MS/MS analysis", "assay_type": "ADME, organism-based, Canis lupus familiaris", "design": "route oral, dose 300 mg/kg, time >=24", "settings": "in vivo", "procedure,_shortened": "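Dogs given an acute single oral dose of 300 mg/kg; plasma Cmax and AUC measured alongside bilirubin and other clinical pathology assessments.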"}, "[14]": {"target": "T1, Cytochrome P450 2B6 (Homo sapiens, UniProt P20813)", "T1 sequence (P20813 whole entry)": "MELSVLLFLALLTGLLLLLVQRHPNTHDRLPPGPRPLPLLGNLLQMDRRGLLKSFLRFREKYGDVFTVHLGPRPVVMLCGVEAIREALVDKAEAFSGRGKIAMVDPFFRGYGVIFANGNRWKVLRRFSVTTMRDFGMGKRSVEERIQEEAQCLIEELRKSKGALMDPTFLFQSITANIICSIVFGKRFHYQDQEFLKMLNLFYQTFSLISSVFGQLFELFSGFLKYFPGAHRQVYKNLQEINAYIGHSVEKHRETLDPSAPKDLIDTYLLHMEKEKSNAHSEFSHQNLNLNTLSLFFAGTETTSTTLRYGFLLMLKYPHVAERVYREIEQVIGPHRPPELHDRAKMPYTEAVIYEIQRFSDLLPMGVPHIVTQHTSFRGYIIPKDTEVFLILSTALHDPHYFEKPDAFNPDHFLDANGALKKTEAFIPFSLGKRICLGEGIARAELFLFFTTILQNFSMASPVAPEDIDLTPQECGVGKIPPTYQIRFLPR", "assay": "Inhibition of CYP2B6 in human liver microsomes", "assay_type": "ADME"}, "[15]": {"target": "Cytochrome P450 3A4 (Homo sapiens, UniProt P08684)", "sequence (P08684 whole entry)": "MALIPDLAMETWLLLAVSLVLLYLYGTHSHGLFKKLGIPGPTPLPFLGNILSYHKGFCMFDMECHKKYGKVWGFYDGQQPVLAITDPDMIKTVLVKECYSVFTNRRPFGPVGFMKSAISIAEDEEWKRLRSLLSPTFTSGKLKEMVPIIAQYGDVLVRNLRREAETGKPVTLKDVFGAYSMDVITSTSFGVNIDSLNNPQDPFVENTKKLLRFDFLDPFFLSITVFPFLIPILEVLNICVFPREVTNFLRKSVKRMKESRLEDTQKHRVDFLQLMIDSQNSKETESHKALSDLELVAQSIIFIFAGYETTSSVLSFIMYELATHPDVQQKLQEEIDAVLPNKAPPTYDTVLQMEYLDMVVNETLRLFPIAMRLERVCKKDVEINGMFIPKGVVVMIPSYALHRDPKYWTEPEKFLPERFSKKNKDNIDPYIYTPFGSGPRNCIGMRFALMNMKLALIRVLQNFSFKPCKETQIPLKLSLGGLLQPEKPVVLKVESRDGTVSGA", "assay": "Time dependent inhibition of CYP3A4 in human liver microsomes assessed as inhibition constant", "assay_type": "ADME"}, "[16]": {"assay": "Ratio of drug level in brain to plasma in Harlan Sprague-Dawley rat at 10 mg/kg, po measured after 5 hrs", "assay_type": "ADME, organism-based", "settings": "read-out: BPR"}, "[17]": {"assay": "Plasma exposure (AUC) in rat at 10 mg/kg measured after 24 hrs"}, "[18]": {"assay": "Plasma exposure (AUC) in rat at 3 mg/kg measured after 24 hrs"}, "[19]": {"assay": "Toxicity in Beagle dog assessed as NOAEL administered for 1 month", "design": "species or system Canis lupus familiaris", "settings": "in vivo, 730 h, time 1 months"}, "[20]": {"assay": "Hemodynamic activity in conscious telemeterized rat assessed as change in blood pressure at >= 10 mg/kg", "assay_type": "ADME, organism-based", "settings": "in vivo"}, "[21]": {"assay": "Cardiotoxicity in unconscious telemeterized rabbit assessed as increase in QTcv time at 10 mg/kg", "assay_type": "toxicity, organism-based, Oryctolagus cuniculus", "settings": "in vivo"}, "[22]": {"assay": "Half life in Sprague-Dawley rat at 2 mg/kg, iv measured up to 24 hrs by LC-MS/MS analysis", "assay_type": "ADME, organism-based", "settings": "in vivo", "procedure,_shortened": "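Sprague-Dawley rats, 2 mg/kg by 5 min iv infusion in 9:1 PEG:EtOH, n=5.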"}, "[23]": {"test_system": "H4", "assay": "Inhibition of amyloid beta (1 to 40) secretion in human H4 cells overexpressing APP incubated for 24 hrs by MALDI-TOF mass spectrometric analysis", "assay_type": "functional, cell-based"}, "[24]": {"assay": "Inhibition of amyloid beta (1 to 40) secretion in human H4 cells overexpressing APP incubated for overnight by HTRF analysis", "assay_type": "functional, cell-based"}, "[25]": {"assay": "Cardiotoxicity in unconscious telemeterized rabbit assessed as increase in QTcv time at 3 mg/kg", "assay_type": "toxicity, organism-based, Oryctolagus cuniculus", "settings": "in vivo"}, "[26]": {"assay": "Volume of steady state distribution in Beagle dog at 1 mg/kg, iv measured up to 24 hrs by LC-MS/MS analysis", "assay_type": "ADME, organism-based, Canis lupus familiaris", "settings": "in vivo", "procedure,_shortened": "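Male Beagle dog or male cynomolgus monkey; 1 mg/kg as 5 min iv infusion in 9:1 PEG:EtOH; n = 3; volume of distribution at steady state.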"}, "[27]": {"assay": "Induction of necrosis in rat at 100 mg/kg, po administered for 2 week", "assay_type": "organism-based", "settings": "in vivo, 336 h, time 2 weeks", "procedure,_shortened": "(§1)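 Rats given oral doses of 10, 30 or 100 mg/kg daily for 2 weeks in a repeat-dose toxicity study.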"}, "[28]": {"assay": "Inhibition of total amyloid beta secretion in human H4 cells overexpressing APP at 50 uM", "assay_type": "cell-based"}, "[29]": {"assay": "Toxicity in rat assessed as reduction in food consumption at 100 mg/kg, po administered for 2 week", "assay_type": "organism-based", "settings": "in vivo, 336 h, time 2 weeks"}, "[30]": {"target": "Gamma-secretase (Homo sapiens) (UniProt Q96BI3+Q9NZ42+Q8WW43+P49768+Q92542+P49810)", "assay": "Modulation of gamma-secretase in human H4 cells overexpressing APP incubated assessed as increase in amyloid beta (1 to 37) secretion for 24 hrs by MALDI-TOF mass spectrometric analysis", "assay_type": "cell-based", "settings": "filed as modulator", "procedure,_shortened": "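H4-APPsw cells treated with compound; secreted Aβ species quantified by mass spectrometry; total Aβ1-x checked by ELISA up to 10 μM.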"}, "[31]": {"assay": "Metabolic stability in cynomolgus monkey assessed as half life incubated for 24 hrs by LC-MS/MS analysis", "assay_type": "ADME, Macaca fascicularis"}, "[32]": {"assay": "Reduction in amyloid beta (1 to 42) secretion in brain in Harlan Sprague-Dawley rat at 10 mg/kg, po measured after 3 hrs relative to control", "assay_type": "functional", "procedure,_shortened": "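Sprague–Dawley rats dosed 10 mg/kg po; brain Aβ1-42 measured 3 h postdose; n = 5.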"}, "[33]": {"assay": "Hepatotoxicity in rat at 100 mg/kg, po administered for 2 week", "assay_type": "toxicity, organism-based", "settings": "in vivo, 336 h, time 2 weeks", "procedure,_shortened": "as §1"}},
  "note": "Calls of active or inactive are those of the source. No cut-off for these calls is given here.",
  "data": [
    {"smiles": "CNc1nc(Nc2ccc(-n3cnc(C)n3)c(OC)c2)nc2c1CC[C@H]2c1ccc(F)cc1", "values": [
      {"measurement": "IC50", "setting": "[1]", "result": 1.2, "unit": "µM"},
      {"measurement": "inhibition", "setting": "[2]", "result": "Active"},
      {"measurement": "Fu", "setting": "[3]", "result": 0.6, "unit": "%"},
      {"measurement": "Activity", "setting": "[4]", "result": "Non-Toxic"},
      {"measurement": "pKa", "setting": "[5]", "result": 2},
      {"measurement": "Fu", "setting": "[6]", "result": 1.3, "unit": "%"},
      {"measurement": "Fu", "setting": "[7]", "result": 0.7, "unit": "%"},
      {"measurement": "solubility", "setting": "[8]", "result": 0.1, "unit": "µg/mL"},
      {"measurement": "Activity", "setting": "[9]", "result": "Non-Toxic"},
      {"measurement": "Activity", "setting": "[10]", "result": 36, "unit": "%"},
      {"measurement": "Activity", "setting": "[11]", "result": "Non-Toxic"},
      {"measurement": "IC50", "setting": "[12]", "result": 8.3, "unit": "µM"},
      {"measurement": "Cmax", "setting": "[13]", "result": 14, "unit": "µM"},
      {"measurement": "IC50", "setting": "[14]", "result": "> 40", "unit": "µM"},
      {"measurement": "Ki", "setting": "[15]", "result": 83, "unit": "µM"},
      {"measurement": "Kp at 5 h", "setting": "[16]", "result": 0.23},
      {"measurement": "AUC at 24 h", "setting": "[17]", "result": 32, "unit": "µM·h"},
      {"measurement": "AUC at 24 h", "setting": "[18]", "result": 9.7, "unit": "µM·h"},
      {"measurement": "NOAEL", "setting": "[19]", "result": 150, "unit": "mg/kg"},
      {"measurement": "Activity", "setting": "[20]", "result": "Non-Toxic"},
      {"measurement": "Time", "setting": "[21]", "result": 10, "unit": "ms"},
      {"measurement": "t1/2", "setting": "[22]", "result": 2.7, "unit": "h"},
      {"measurement": "inhibition", "setting": "[23]", "result": "Active"},
      {"measurement": "IC50", "setting": "[24]", "result": 0.025, "unit": "µM"},
      {"measurement": "Time", "setting": "[25]", "result": 4, "unit": "ms"},
      {"measurement": "Vdss", "setting": "[26]", "result": 6.1, "unit": "L/kg"},
      {"measurement": "Activity", "setting": "[27]", "result": "Non-Toxic"},
      {"measurement": "inhibition at 50 µM", "setting": "[28]", "result": 30, "unit": "%"},
      {"measurement": "Activity", "setting": "[29]", "result": "Non-Toxic"},
      {"measurement": "inhibition", "setting": "[30]", "result": "Active"},
      {"measurement": "t1/2", "setting": "[31]", "result": 0.183, "unit": "h"},
      {"measurement": "inhibition in vivo at 10 mg/kg", "setting": "[32]", "result": 41, "unit": "%"},
      {"measurement": "Activity", "setting": "[33]", "result": "Non-Toxic"}
    ]}
  ]
}
